We go through two compounds from article PMC3104004 (European Journal of Nuclear Medicine and Molecular Imaging, 2011).

In data set [1] the test system is kidney of PC-3-bearing mice. As to conditions: PC-3-bearing athymic mice, 30 min after injection; ref 26 (Zheng et al.); cited from earlier work.
The subject of the next data set is PC-3 tumours. Description: Dynamic PET scanning with quantitative VOI analysis in PC-3 tumour-bearing mice. The data set is classed as in vivo, male NMRI nu/nu mice. The settings on record: tail vein injection 100 μl; last 10 min of 20 min scan; N = 3. Put shortly:
(§1)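 Male NMRI nu/nu mice, 6–7 weeks old, inoculated s.c. in the right shoulder with ~5×10^6 VCaP or PC-3 cells in PBS. Under isoflurane/oxygen, prone, on a microPET with a heating mat. Test tracer 100 μl (8.1–1.2 MBq) given by tail-vein cannula; dynamic full-body scan for 20 min from injection. Tumour VOIs drawn manually, averaged over two analysts. %ID/g = VOI activity/injected dose ×100; steady-state taken from last 10 min; median, IQR; Mann-Whitney U.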

Data set [2] has as its system VCaP tumour and preselected organs. Nature of the data set: Ex vivo biodistribution in VCaP tumour-bearing mice. The settings on record: 30 min after injection, 100 μl iv. On the set-up: species or system male NMRI nu/nu mice. The essentials: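 Done after PET. VCaP-bearing mice killed 60 min after i.v. tail-vein 68Ga-labelled bombesin-analogue tracer (300 pmol, 1.5–0.5 MBq), or 30 min after 18F-choline tracer (100 μl, 8.1–1.2 MBq). Gamma-counted: tumour, liver, heart, blood, muscle, tail, kidneys, pancreas and colon. %ID/g corrected for activity left in the tail; mean ± SD, four mice per tracer; unpaired t-test.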

Data set [3] deals with human prostate VCaP xenografts. Description: Dynamic PET scanning with quantitative VOI analysis in VCaP tumour-bearing mice. The data set is classed as in vivo, male NMRI nu/nu mice. Put shortly: as §1

In the case of `C[N+](C)([11CH3])CCO` [^11C-choline], the kidney uptake in data set [1] is listed as 5.1 ± 1.8 %ID/g.
As to `C[N+](C)(C[18F])CCO` [^18F-FCH, N-[^18F]-fluoromethyl-N-(2-hydroxyethyl)-N,N-dimethylammonium], the “PC-3 tumour uptake from PET (plateau phase)” value in the data set with PC-3 tumours was found to be 1.2 ± 0.3 %ID/g. Besides, in data set [2] (VCaP-bearing mice, N = 4), the uptake in blood is on record as 0.8 ± 0.1 %ID/g tissue, the uptake in heart is 4.7 ± 0.5 %ID/g tissue, the uptake in kidneys worked out at 35.7 ± 4.1 %ID/g and the uptake in liver is 13.0 ± 1.7 %ID/g tissue. In data set [2] (VCaP-bearing mice, N = 4), the uptake in muscle stood at 0.9 ± 0.2 %ID/g tissue and the “uptake in pancreas (GRPR-positive)” value stood at 3.6 ± 1.0 %ID/g. Moreover, the “VCaP tumour uptake (biodistribution)” value in data set [2] (ex vivo counting) was found to be 2.1 ± 0.4 %ID/g. Further, the “time at which tumour uptake reached a plateau phase” value in data set [3] (dynamic PET, VCaP tumour, after injection) was “less than 10 min”. Also, in data set [3] (tail vein injection 100 μl, 8.1–1.2 MBq, 10–20 min after injection, N = 8), the “VCaP tumour uptake determined from PET at steady-state (plateau phase)” value is on record as 1.6 ± 0.5 %ID/g.
